These results are taken from ChEMBL document CHEMBL1143960.

The structures appear in SMILES notation. Calls of active or inactive are those of the source. The calls are words filed in the database; no cut-off is given here.

What all share (format): functional, cell-based
Test [1] has as its system PC-3M. Briefly: Anti-invasive activity against human PC3M cells at 50 nM.
The test system of test [2] is PC-3M. Briefly: Effect on paracellular permeability of human PC3M cells. In outline: (§1)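 PC-3M grown at confluency on Transwell filters in complete medium until TER developed. Tetramethylrhodamine-dextran (4 kDa, 1 mg/mL in HBSS) added to upper chamber, HBSS in lower.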
Test [3] concerns PC-3M. Kind of test: Effect on paracellular permeability of calcitonin-treated human PC3M cells. In outline: as §1
Test [4] deals with PC-3M. Kind of test: Antiproliferative activity against human PC3M cells at 5 to 50 nM by MTT assay.
Test [5] has as its system PC-3M. Kind of test: Effect on baseline transepithelial resistance in human PC3M cells. In outline:
(§2)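 PC-3M plated at confluency on Transwell filters (0.4 µm pores) in complete medium with 25 mM Hepes, pH 7.4. Cultured with or without CT (50 nM). TER measured in duplicate wells every 12 h with a voltohmmeter. Values blank-subtracted (filter plus bathing medium) and normalized to filter area.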

Test [6] has as its system PC-3M. Briefly: Effect on calcitonin-stimulated decrease in transepithelial resistance in human PC3M cells. The method, boiled down: as §2
Test [7] relates to PC-3M. Briefly: Cytotoxicity against human PC3M cells at 50 nM by MTT assay.

For `CCNC(=O)O[C@H]1/C=C(\C)CC/C=C(\C)CC[C@@H](C(C)C)/C=C/[C@](C)(O)C1`, the result in the test with PC-3M [1], with PC-3M [2], with PC-3M [3], in the test on PC-3M [4], with PC-3M [5] and in the test on PC-3M [6] was Active.
Turning to `C/C1=C\[C@H](OC(=O)NCc2ccccc2)C[C@@](C)(O)/C=C/[C@H](C(C)C)CC/C(C)=C/CC1`, the outcome in the test on PC-3M [1] and in the test with PC-3M [4] was Active.
For `C/C1=C\[C@H](O)C[C@@](C)(O)/C=C/[C@H](C(C)C)C[C@@H](O)/C(C)=C/CC1`, the outcome in the test with PC-3M [1] was Active. For the same compound, in the test with PC-3M [7], the result was inactive.
Regarding `C/C1=C\[C@H](O)C[C@@](C)(O)/C=C/[C@H](C(C)C)CC/C(CO)=C/CC1`, the outcome with PC-3M [1] was Active.
`C/C1=C\C[C@@H](O)/C(C)=C/[C@H](O)C[C@@](C)(O)/C=C/[C@H](C(C)C)CC1`: the result in the test on PC-3M [1] was Active.
`C/C1=C\[C@H](OC(=O)NCCCl)C[C@@](C)(O)/C=C/[C@H](C(C)C)CC/C(C)=C/CC1`: the outcome with PC-3M [1] and with PC-3M [4] was Active.
In the case of `C/C1=C\CC/C(CO)=C/[C@H](O)C[C@@](C)(O)/C=C/[C@H](C(C)C)CC1`, in the test on PC-3M [1], the result was Active.
